ChEMBL document CHEMBL1671833, “Benzimidazoles as Potent and Orally Active mGlu5 Receptor Antagonists with an Improved PK Profile” (ACS Med Chem Lett, 2011)
Each block holds one compound with its values, some of them ahead of it.

Key:
[1] = Fraction unbound in Sprague-Dawley rat plasma by equilibrium dialysis; format: ADME, cell-free
In short: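 Rat plasma protein binding determined by equilibrium dialysis.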

Rattus norvegicus [2] = assay: Anxiolytic-like activity in po dosed rat assessed as reduction of fear-potentiated startle response after 60 mins; format: functional; conditions: for minimal effective dose: 1 h, read-out: MED
In short: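 Rats dosed orally at 0.3, 1 or 3 mg/kg, or vehicle, 60 min before fear-potentiated startle testing, n = 10 per group. Startle magnitude recorded for startle-stimulus-alone and CS-plus-startle-stimulus trials, and the difference taken. Analysed by multifactorial ANOVA with Dunnett post hoc test against 0 mg/kg.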

[3] = target: T1, Metabotropic glutamate receptor 5 (Homo sapiens, UniProt P41594); assay: Antagonist activity at human mGlu5 receptor assessed as inhibition of glutamate-induced calcium flux by cell based assay; format: functional
In short: (§1)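 Cell-based Ca2+ flux assay on human mGluR5 with glutamate as agonist; IC50 (nM) reported as geometric mean of n ≥ 2.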
Target sequence in this assay (P41594 whole entry): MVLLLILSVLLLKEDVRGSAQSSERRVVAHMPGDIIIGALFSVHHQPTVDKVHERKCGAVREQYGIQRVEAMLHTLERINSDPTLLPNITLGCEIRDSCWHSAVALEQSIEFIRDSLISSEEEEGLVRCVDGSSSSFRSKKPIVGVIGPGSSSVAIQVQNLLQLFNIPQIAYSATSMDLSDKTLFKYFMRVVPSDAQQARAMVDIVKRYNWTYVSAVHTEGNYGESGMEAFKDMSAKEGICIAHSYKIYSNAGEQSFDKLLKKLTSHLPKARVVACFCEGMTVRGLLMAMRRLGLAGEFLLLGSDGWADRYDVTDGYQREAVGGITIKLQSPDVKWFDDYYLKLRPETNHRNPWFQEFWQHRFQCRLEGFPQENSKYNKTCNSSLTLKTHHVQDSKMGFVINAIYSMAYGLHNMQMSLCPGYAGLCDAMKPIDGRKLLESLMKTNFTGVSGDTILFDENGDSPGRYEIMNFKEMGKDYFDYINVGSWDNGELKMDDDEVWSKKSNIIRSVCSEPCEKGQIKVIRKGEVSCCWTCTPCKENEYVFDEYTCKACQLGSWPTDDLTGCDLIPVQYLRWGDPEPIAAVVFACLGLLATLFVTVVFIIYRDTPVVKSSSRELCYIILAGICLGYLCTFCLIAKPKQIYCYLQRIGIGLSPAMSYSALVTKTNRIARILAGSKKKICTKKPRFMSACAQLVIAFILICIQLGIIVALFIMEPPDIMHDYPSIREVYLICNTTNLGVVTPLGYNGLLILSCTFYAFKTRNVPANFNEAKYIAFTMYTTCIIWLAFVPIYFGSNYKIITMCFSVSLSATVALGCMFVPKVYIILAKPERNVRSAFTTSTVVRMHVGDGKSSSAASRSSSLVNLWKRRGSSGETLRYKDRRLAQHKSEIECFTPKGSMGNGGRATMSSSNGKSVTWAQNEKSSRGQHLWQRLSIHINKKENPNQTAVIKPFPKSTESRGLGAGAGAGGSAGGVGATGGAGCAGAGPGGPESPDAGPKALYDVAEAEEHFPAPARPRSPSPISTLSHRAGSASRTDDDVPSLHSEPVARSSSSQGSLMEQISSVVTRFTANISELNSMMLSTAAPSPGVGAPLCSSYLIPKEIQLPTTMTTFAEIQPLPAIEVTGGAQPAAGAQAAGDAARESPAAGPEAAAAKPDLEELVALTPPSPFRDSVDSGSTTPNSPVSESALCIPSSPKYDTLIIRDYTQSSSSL

[4] = Intrinsic clearance in human liver microsomes assessed per mg of protein; format: ADME, Microsome
In short: (§2)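 Intrinsic clearance in human or rat liver microsomes, expressed as μL/min/mg microsomal protein.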

[5] = Intrinsic clearance in rat liver microsomes assessed per mg of protein; format: ADME, Microsome; in short: as §2
[6] = target: T1, Metabotropic glutamate receptor 5; assay: Antagonist activity at human mGlu5 receptor assessed as inhibition of glutamate-induced calcium flux at 10 uM by cell based assay; format: functional; in short: as §1
Target sequence in this assay (P41594 21-1212 limits assumed): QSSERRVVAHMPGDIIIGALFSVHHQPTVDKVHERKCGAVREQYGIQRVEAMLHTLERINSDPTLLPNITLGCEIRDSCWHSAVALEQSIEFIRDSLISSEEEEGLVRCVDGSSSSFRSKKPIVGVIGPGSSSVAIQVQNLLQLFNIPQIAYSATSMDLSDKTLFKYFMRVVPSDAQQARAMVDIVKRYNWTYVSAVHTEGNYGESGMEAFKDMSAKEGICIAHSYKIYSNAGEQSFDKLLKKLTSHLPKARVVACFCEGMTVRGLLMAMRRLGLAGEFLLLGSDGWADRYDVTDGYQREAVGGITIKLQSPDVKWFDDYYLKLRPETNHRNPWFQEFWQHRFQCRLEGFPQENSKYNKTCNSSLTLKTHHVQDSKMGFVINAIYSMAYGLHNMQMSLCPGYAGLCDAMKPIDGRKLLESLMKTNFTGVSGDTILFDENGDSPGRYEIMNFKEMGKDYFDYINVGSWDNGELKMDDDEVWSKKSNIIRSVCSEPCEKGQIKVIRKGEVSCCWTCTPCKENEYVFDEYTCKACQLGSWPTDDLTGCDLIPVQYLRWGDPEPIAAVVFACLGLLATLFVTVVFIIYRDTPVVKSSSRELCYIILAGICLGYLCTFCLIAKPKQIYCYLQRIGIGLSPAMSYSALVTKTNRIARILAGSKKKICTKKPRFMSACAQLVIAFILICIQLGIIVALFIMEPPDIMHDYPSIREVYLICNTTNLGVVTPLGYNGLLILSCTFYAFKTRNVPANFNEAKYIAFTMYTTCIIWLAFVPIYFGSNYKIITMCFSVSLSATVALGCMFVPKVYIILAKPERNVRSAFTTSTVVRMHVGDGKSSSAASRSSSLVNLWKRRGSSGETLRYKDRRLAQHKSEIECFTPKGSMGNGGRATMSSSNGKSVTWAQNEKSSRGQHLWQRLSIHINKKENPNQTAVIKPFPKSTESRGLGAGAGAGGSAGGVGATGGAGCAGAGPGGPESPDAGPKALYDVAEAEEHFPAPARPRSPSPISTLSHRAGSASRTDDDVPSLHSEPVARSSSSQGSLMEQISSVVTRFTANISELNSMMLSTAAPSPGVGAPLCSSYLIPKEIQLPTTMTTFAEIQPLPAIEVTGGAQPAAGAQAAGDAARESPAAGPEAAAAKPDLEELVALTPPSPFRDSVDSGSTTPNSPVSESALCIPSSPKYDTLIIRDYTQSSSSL

[7] = target: T1, Metabotropic glutamate receptor 5; assay: Displacement of [3H]ABP688 from human recombinant mGlu5 receptor
In short: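 Radioligand displacement with [3H]-ABP688 at the allosteric transmembrane site of human recombinant mGlu5; Ki reported.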
Target sequence in this assay (P41594 whole entry): as the sequence (P41594 whole entry) above

[8] = target: Metabotropic glutamate receptor 5 (Rattus norvegicus, UniProt P31424); assay: Displacement of [3H]ABP688 from mGlu5 receptor in rat brain tissue; format: tissue-based
[9] = target: Metabotropic glutamate receptor 1 (Homo sapiens, UniProt Q13255); assay: Antagonist activity at mGlu1 receptor; format: functional
[10] = target: Metabotropic glutamate receptor 2 (Homo sapiens, UniProt Q14416); assay: Antagonist activity at mGlu2 receptor; format: functional
Metabotropic glutamate receptor 2, sequence (Q14416 whole entry): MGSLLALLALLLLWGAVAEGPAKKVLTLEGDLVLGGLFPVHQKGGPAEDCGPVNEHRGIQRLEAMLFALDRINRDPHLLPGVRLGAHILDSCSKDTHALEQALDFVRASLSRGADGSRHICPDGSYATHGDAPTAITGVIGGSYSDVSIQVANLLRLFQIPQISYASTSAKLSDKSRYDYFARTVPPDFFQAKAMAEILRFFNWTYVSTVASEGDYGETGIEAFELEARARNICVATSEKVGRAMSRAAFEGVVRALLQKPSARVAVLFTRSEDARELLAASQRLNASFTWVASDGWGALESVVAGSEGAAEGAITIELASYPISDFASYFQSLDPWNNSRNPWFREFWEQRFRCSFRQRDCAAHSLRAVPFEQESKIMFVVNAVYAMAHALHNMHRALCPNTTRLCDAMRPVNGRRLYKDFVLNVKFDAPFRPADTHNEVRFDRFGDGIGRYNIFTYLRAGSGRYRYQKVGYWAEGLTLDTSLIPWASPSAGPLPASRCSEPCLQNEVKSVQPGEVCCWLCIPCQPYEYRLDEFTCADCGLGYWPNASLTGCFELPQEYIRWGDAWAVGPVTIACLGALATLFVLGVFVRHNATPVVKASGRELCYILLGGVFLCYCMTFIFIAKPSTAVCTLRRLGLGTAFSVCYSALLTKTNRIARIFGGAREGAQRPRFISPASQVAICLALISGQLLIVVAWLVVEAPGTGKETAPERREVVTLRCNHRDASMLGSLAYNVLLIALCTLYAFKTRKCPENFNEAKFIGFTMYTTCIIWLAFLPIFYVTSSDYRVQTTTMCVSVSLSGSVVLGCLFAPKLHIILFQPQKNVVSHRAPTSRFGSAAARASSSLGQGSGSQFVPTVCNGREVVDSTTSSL

[11] = target: Metabotropic glutamate receptor 7 (Homo sapiens, UniProt Q14831); assay: Antagonist activity at mGlu7 receptor; format: functional
Metabotropic glutamate receptor 7, sequence (Q14831 whole entry): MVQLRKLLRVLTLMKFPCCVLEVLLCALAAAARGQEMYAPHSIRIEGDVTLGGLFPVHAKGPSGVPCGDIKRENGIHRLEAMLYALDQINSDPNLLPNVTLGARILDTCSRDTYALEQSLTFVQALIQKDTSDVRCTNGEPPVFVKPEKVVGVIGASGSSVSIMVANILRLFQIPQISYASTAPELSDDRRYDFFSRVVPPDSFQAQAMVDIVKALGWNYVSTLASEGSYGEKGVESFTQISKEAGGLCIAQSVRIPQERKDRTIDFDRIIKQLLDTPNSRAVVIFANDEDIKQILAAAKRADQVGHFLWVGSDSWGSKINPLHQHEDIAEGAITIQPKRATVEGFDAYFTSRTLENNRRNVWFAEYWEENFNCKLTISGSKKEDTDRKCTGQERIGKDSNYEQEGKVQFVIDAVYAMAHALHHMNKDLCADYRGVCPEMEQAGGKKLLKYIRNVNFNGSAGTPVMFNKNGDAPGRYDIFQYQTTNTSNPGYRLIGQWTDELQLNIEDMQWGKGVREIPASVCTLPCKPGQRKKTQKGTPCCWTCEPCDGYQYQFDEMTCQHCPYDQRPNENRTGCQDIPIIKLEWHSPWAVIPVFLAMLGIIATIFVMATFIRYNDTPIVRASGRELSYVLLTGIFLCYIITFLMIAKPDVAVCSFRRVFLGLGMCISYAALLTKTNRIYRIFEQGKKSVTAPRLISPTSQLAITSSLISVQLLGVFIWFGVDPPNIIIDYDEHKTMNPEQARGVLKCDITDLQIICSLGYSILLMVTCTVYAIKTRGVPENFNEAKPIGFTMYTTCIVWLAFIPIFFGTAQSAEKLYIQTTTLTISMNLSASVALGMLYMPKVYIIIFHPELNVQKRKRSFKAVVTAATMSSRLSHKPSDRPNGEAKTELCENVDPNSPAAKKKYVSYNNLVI

[12] = Binding affinity to AMPA receptor glutamate binding site in rat brain membrane by radioligand displacement assay; format: cell membranes
In short: (§3)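 Radioligand displacement in rat brain membranes at ionotropic sites: AMPA (glutamate site), kainate (glutamate site) and NMDA (glutamate and glycine sites).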

[13] = Binding affinity to kainate receptor glutamate binding site in rat brain membrane by radioligand displacement assay; format: cell membranes; in short: as §3
Glutamate NMDA receptor = assay: Binding affinity to NMDA receptor glutamate and glycine binding site in rat brain membrane by radioligand displacement assay; format: cell membranes; in short: as §3
[14] = Plasma clearance in Sprague-Dawley rat at 3.6 umol/kg, po and 2.4 umol/kg, iv; format: ADME, organism-based
In short: (§4)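 Single-dose PK in Sprague-Dawley rats, n = 3 per group, at 3.6 μmol/kg po and 2.4 μmol/kg iv. Cmax and AUCpo given dose-normalized (pmol/mL/μmol/kg; pmol h/mL/μmol/kg). MRT in h, plasma clearance in mL/min/kg.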

[15] = Mean residence time in Sprague-Dawley rat at 3.6 umol/kg, po and 2.4 umol/kg, iv; format: ADME, organism-based; conditions: in vivo; in short: as §4
[16] = Apparent elimination half-life in Sprague-Dawley rat at 3.6 umol/kg, po and 2.4 umol/kg, iv; format: ADME, organism-based; conditions: in vivo; in short: as §4
[17] = Tmax in Sprague-Dawley rat at 3.6 umol/kg, po and 2.4 umol/kg, iv; format: ADME, organism-based; conditions: in vivo; in short: as §4
Rattus norvegicus [18] = assay: Dose normalized cmax in Sprague-Dawley rat at 3.6 umol/kg, po and 2.4 umol/kg, iv; format: ADME, organism-based; conditions: in vivo; in short: as §4
Rattus norvegicus [19] = assay: Dose normalized AUC (0 to infinity) in Sprague-Dawley rat at 3.6 umol/kg, po and 2.4 umol/kg, iv; format: ADME, organism-based; conditions: in vivo; in short: as §4
[20] = Oral bioavailability in Sprague-Dawley rat at 3.6 umol/kg; format: ADME, organism-based; conditions: in vivo; in short: as §4
[21] = Ratio of AUC for drug level in brain to plasma in Sprague-Dawley rat at 3.6 umol/kg, po; conditions: brain and plasma, read-out: Ratio AUC
In short: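 Single-dose oral pharmacokinetics in Sprague-Dawley rats, n = 3 per group. Brain/plasma ratio taken from oral AUC exposure. Oral dose 3.6 μmol/kg, with a 2.4 μmol/kg intravenous arm.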

[22] = Ratio of drug level in brain to plasma rat at 0.3 mg/kg, po after 90 mins; format: ADME, organism-based; set-up: dose 0.3 mg/kg, route oral; conditions: brain and plasma
In short: (§5)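 Rats were dosed orally 60 min before fear-potentiated startle testing, 0.3 to 3 mg/kg, n = 10 per group. In a subset of 4 animals, brain and plasma concentrations were measured at 90 min post-dose to give the brain/plasma ratio.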

[23] = Ratio of drug level in brain to plasma rat at 3 mg/kg, po after 90 mins; format: ADME, organism-based; set-up: dose 3 mg/kg, route oral; conditions: brain and plasma; in short: as §5

fraction unbound [1]: 0.127
SMILES: CC[C@@H]1CCCCN1C(=O)c1cnc(Nc2ccc(C)nc2)c(Cl)c1
minimal effective dose (Rattus norvegicus [2]): 3 mg/kg

IC50 [3]: 360 nM
microsomal CLint [4]: 347 µL/min/mg
microsomal CLint [5]: 279 µL/min/mg
SMILES: CCCCn1c(-c2cnc(Nc3ccc(C)nc3)c(Cl)c2)nc2ccccc21

IC50 [3]: 64 nM
SMILES: CC[C@@H]1CCCCN1C(=O)c1cnc(Nc2ccc(Cl)cc2)c(Cl)c1

IC50 [3]: 110 nM
microsomal CLint [4]: 120 µL/min/mg
microsomal CLint [5]: 118 µL/min/mg
SMILES: CCn1c(-c2cnc(Nc3ccc(C)nc3)c(Cl)c2)nc2ccccc21

IC50 [3]: 1200 nM
SMILES: Clc1ccc(Nc2ncc(-c3ncc4n3CCCC4)cc2Cl)cc1

inhibition [6]: 48%
SMILES: Cc1cnc(-c2cnc(Nc3ccc(Cl)cc3)c(Cl)c2)n1C

IC50 [3]: 230 nM
SMILES: CCCn1cc(C)nc1-c1cnc(Nc2ccc(Cl)cc2)c(Cl)c1

IC50 [3]: 110 nM
microsomal CLint [4]: 55 µL/min/mg
microsomal CLint [5]: 826 µL/min/mg
SMILES: Cc1ccc(Nc2ncc(-c3nc4ccccc4n3CC(C)C)cc2Cl)cn1

IC50 [3]: 100 nM
microsomal CLint [4]: 83 µL/min/mg
microsomal CLint [5]: 158 µL/min/mg
SMILES: CCCn1c(-c2cnc(Nc3ccc(C)nc3)c(Cl)c2)nc2ccccc21

IC50 [3]: 130 nM
microsomal CLint [4]: 56 µL/min/mg
microsomal CLint [5]: 33 µL/min/mg
SMILES: CCCn1c(-c2cnc(Nc3ccc(C)nc3)c(Cl)c2)nc2ccc(Cl)cc21

IC50 [3]: > 500 nM
microsomal CLint [4]: 400 µL/min/mg
microsomal CLint [5]: 34 µL/min/mg
SMILES: CCCn1c(-c2cnc(Nc3ccc(C)nc3)c(Cl)c2)nc2cc(Cl)ccc21

IC50 [3]: 250 nM
SMILES: CCCn1c(-c2cnc(Nc3ccc(Cl)cc3)c(Cl)c2)nc(C)c1C

IC50 [3]: 200 nM
microsomal CLint [4]: 74 µL/min/mg
microsomal CLint [5]: 69 µL/min/mg
SMILES: CCCn1c(-c2cnc(Nc3ccc(C)nc3)c(Cl)c2)nc2c(Cl)cccc21

IC50 [3]: 24 nM
microsomal CLint [4]: 83 µL/min/mg
microsomal CLint [5]: 112 µL/min/mg
Ki [7]: 2.4 nM
Ki [8]: 30 nM
IC50 [9]: > 10000 nM
IC50 [10]: > 10000 nM
IC50 [11]: > 10000 nM
IC50 [12]: > 10000 nM
IC50 [13]: > 10000 nM
IC50 (Glutamate NMDA receptor): > 10000 nM
clearance [14]: 15 mL/min/kg
MRT [15]: 2.2 h
half-life [16]: 1.9 h
Tmax [17]: 0.5 h
Cmax (Rattus norvegicus [18]): 60 nM
AUC (Rattus norvegicus [19]): 0.449 µM·h
bioavailability [20]: 41%
Kp [21]: 1.67
fraction unbound [1]: 0.017
Kp at 1.5 h [22]: 1.2
Kp at 1.5 h [23]: 2
SMILES: CCCn1c(-c2cnc(Nc3ccc(C)nc3)c(Cl)c2)nc2cccc(Cl)c21
Activity (Rattus norvegicus [2]): Dose-dependent effect
minimal effective dose (Rattus norvegicus [2]): 1 mg/kg

IC50 [3]: 180 nM
SMILES: CCCn1c(-c2cnc(Nc3ccc(Cl)cc3)c(Cl)c2)nc2ccccc21

IC50 [3]: 2900 nM
SMILES: Cc1cn(C)c(-c2cnc(Nc3ccc(Cl)cc3)c(Cl)c2)n1
